MC4R antag cAMP – blocks human MC4R cAMP signaling | MC4R-expressing cells, MTII-stimulated cAMP, LANCE TR-FRET | inhibition, % at 6.5 µM | 0.48% of 360,000 active | AID 540295;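 active = inhibition above its plate's cutoff, the mean of tested wells on that plate plus 3 SD, cut at about 29% in these data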
Target sequence (P32245 whole entry, looked up): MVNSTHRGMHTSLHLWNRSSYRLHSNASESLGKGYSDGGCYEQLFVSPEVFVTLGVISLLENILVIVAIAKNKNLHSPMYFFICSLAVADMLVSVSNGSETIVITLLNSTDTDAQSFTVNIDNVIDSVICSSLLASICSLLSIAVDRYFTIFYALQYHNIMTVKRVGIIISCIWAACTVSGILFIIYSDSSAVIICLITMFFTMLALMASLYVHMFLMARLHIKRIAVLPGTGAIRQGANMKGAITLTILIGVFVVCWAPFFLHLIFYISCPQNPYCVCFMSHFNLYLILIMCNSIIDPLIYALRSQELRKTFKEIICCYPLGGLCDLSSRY
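Material – human MC4R-expressing U2OS cells · Repeats – no replicates · Detection – TR-FRET with Eu-cAMP and labeled anti-cAMP, 671 nm · Times – compound 30 min, challenge 1 h, detection 1 h · Compound – single nominal compound dose of 6.5 µM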
NTR1 agonist – activates human neurotensin receptor 1; P30989; NTR1-U2OS beta-arrestin-GFP spot imaging, agonist mode; activation, % at 20 µM; 0.17% of 330,000 active;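 active = activation at or above 40% of the spot to cytoplasm intensity ratio, with at least 20 cells analyzed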
MC4R ag barr – human MC4R agonism via beta-arrestin; P32245; U2OS MC4R beta-arrestin complementation, luminescence; percent of melanotan II response, DMSO zero; activation, % at 8.9 µM; 0.98% of 360,000 active; AID 540308;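 active = activation above a per-plate cutoff, the mean activation of sample wells on that plate plus 3 SD, cut at about 8% in these data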
Hep lipid drop – hepatic lipid droplet formation modulation; AML12 mouse hepatocytes, oleate lipid droplets, BODIPY imaging; inhibition, % at 6.5 µM; 0.4% of 240,000 active; AID 1656;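 active = lipid droplet intensity inhibited by at least 50%, with more than 500 cells counted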
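Assay system: AML12 hepatocytes (mouse); Probe or stimulus: oleic acid at 100 µM to induce lipid droplet formation; Dosing: compound at 6.5 µM only; Schedule: compound with oleate, overnight; Detection: fluorescence imaging, 20x objective, two fields per well; Measure: % inhibition of lipid droplet signal.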
PREPL inhibitor – inhibitors of human prolyl oligopeptidase-like enzyme PREPL | Q4J6C6 | recombinant PREPL, fluorescence polarization activity-based probe | inhibition, % at 5.96 µM | 0.68% of 320,000 active; in the data active = inhibition above about 43%
HTR2A ag – activates the mouse 5-HT2A serotonin receptor; CHO-K1 mHTR2A beta-arrestin complementation, luminescence; percent of 30 µM serotonin response; activation, % at 7.6 µM; 0.66% of 360,000 active;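 active = activation above a run cutoff, the mean activation of all tested compounds plus 3 SD, cut at about 14% in these data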
cAMP nonselect – nonselective cAMP signaling inhibitor, MC4R antagonist counter-screen; AID 602193; 26% of 1,600 active; inhibition, % at 6.5 µM; parental U2OS, forskolin cAMP, LANCE TR-FRET; shares compounds with MC4R antag cAMP;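 active = mean inhibition over triplicates above the low-control well mean plus 3 SD, set per campaign, cut at about 13% in these data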;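 note: signal is single emission at 671 nm which falls as cellular cAMP rises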
MC4R antag conf – human MC4R cAMP antagonism confirmation | 27% of 1,600 active | AID 602195 | shares compounds with MC4R antag cAMP | MC4R-expressing cells, MTII-stimulated cAMP, TR-FRET | inhibition, % at 6.5 µM; in the data active = inhibition above about 29%
Each line names hits and unclear results; the compound was inactive in the other large screens (follow-up assays come after a bar, where shown). This is a sample that favours compounds with a hit; in the whole collection about 2.7% have one here.

COc1ccc(NC(=O)c2ccc(CN3CCN(c4ccccc4)CC3)cc2)cc1	none
CC(=O)c1nn(-c2cccc(Br)c2)cc1C(=O)c1ccco1	none
Cc1ccc(NC2=C(CC(=O)O)C(c3ccccc3)N(c3ccc(C)cc3)C2=O)cc1 (configuration not stated)	MC4R antag cAMP 30.9 | cAMP nonselect inactive | MC4R antag conf inactive
O=C(COC(=O)CCN1C(=O)c2cccc([N+](=O)[O-])c2C1=O)NCc1ccccc1	MC4R antag cAMP 33.0 | cAMP nonselect inactive | MC4R antag conf inactive
O=c1[nH]c(=S)[nH]c2c1C(C1CCCCC1)OC(C1CCCCC1)C2 (configuration not stated)	none (no result: MC4R antag cAMP, NTR1 agonist, MC4R ag barr, Hep lipid drop, PREPL inhibitor)
CCN1CCN(CCCNC(=O)c2ccc(/C=C3/Oc4ccccc4N(Cc4cccc(C)c4)C3=O)cc2)CC1	none
O=C(c1cc(-c2cccs2)nn1-c1ccccc1)N1CCN(S(=O)(=O)c2ccccc2)CC1	MC4R antag cAMP 29 (no result: Hep lipid drop) | cAMP nonselect inactive | MC4R antag conf inactive
COc1ccc(Cl)cc1-c1n[nH]c(=S)o1	MC4R antag cAMP 71.9 | cAMP nonselect 45.3 | MC4R antag conf 78.0
O=C(Cc1ccc(Cl)cc1)c1c[nH]c(C(=O)NCc2cccnc2)c1	MC4R antag cAMP 32.2 | cAMP nonselect inactive | MC4R antag conf inactive
CC(=O)c1sc(NC(=O)c2cccc(N3C(=O)CCC3=O)c2)nc1-c1ccccc1	MC4R antag cAMP 68 (no result: Hep lipid drop) | cAMP nonselect inactive | MC4R antag conf inactive
N#C/C(=C/c1ccc(N2CCCCC2)o1)C(=O)Nc1ccc2ccccc2c1	MC4R antag cAMP 29 (no result: NTR1 agonist, PREPL inhibitor) | cAMP nonselect inactive | MC4R antag conf inactive
CCOC(=O)c1c(C)[nH]c(C(=O)OCC(=O)N2CCc3ccccc32)c1C	none (no result: Hep lipid drop)
O=C(OCn1nnc2ccccc2c1=O)c1cc2ccccc2o1	none
Cc1cccc(C)c1C(O)c1ncc(-c2ccccc2C(F)(F)F)[nH]1 (configuration not stated)	none (no result: NTR1 agonist, Hep lipid drop, PREPL inhibitor)
COC(=O)CSc1nnc(CCc2ccccc2)n1C	none
CCn1c(=N)n(CC(=O)c2ccc(Cl)c(Cl)c2)c2ccccc21	none
COc1ccc(Nc2c(-c3cc4ccccc4o3)nc3nc(C)cc(C)n23)cc1	none (no result: MC4R antag cAMP, NTR1 agonist, MC4R ag barr, Hep lipid drop, PREPL inhibitor)
O=C1N/C(=N/c2ccccn2)SC1Cc1ccccc1 (configuration not stated)	none (no result: Hep lipid drop)
O=C(COC(=O)C1CC(=O)N(Cc2ccccc2)C1)Nc1ccc2c(c1)OCO2 (configuration not stated)	none (no result: Hep lipid drop)
COC(=O)COc1ccc(S(=O)(=O)Nc2ccccc2C(=O)OC)cc1	MC4R antag cAMP 35.1 | cAMP nonselect 20.8 | MC4R antag conf 35.0
O=C(/C=C/c1ccco1)OCC1CCCN2CCCCC12 (configuration not stated)	MC4R antag cAMP 31.2 | cAMP nonselect inactive | MC4R antag conf inactive
COC(=O)c1ccccc1NC(=O)CC(=O)Nc1ccccc1C(=O)OC	none
Nc1ccccc1-c1ccccc1N	none
COc1cc(/C=N/NC(=O)c2cccnc2)ccc1OS(=O)(=O)c1ccc(C)cc1	MC4R antag cAMP 28.8 | cAMP nonselect inactive | MC4R antag conf inactive
COc1ccc(OC)c(C2C(C(=O)Nc3nc4ccccc4s3)=C(C)NC3=C2C(=O)CCC3)c1 (configuration not stated)	MC4R antag cAMP 33 (no result: Hep lipid drop) | cAMP nonselect inactive | MC4R antag conf 43
CCCCCCCCc1nc(SC(C)C(=O)O)n[nH]1 (configuration not stated)	none
c1cc(CNc2ccc(N3CCOCC3)cc2)ccn1	none
COc1ccccc1C(=O)Nc1nc2cc3c(cc2s1)OCO3	none
Cc1csc(C(C)N(C)C(=O)CCc2nnc(CCc3ccccc3)o2)n1 (configuration not stated)	MC4R antag cAMP 29 | cAMP nonselect inactive | MC4R antag conf inactive
CCOC(=O)N1CCC(N2CCCC(CO)(Cc3cccc(Cl)c3)C2)CC1 (configuration not stated)	MC4R antag cAMP 34 | cAMP nonselect inactive | MC4R antag conf inactive
CC(C)(C)c1ccc(C(=O)OC/C(O)=C(\C#N)c2nc3ccccc3s2)cc1	MC4R antag cAMP 29 | cAMP nonselect inactive | MC4R antag conf inactive
O=C(C1=C(O)C(=O)N(c2nccs2)C1c1ccccc1)c1cc2ccccc2o1 (configuration not stated)	MC4R antag cAMP 49 | cAMP nonselect 19 | MC4R antag conf 31
CCc1nnc(NS(=O)(=O)c2ccc(N/C=C\C(=O)c3cccc(OC)c3)cc2)s1	MC4R antag cAMP 34 | cAMP nonselect inactive | MC4R antag conf inactive
COc1ccc(OCC(=O)Nc2c3c(nn2-c2ccc(OC)cc2)CS(=O)(=O)C3)cc1	none
CN1CCN(C(=O)/C=C/c2cn(-c3ccccc3)nc2-c2ccc3c(c2)OCCO3)CC1	MC4R antag cAMP 36.0 | cAMP nonselect inactive | MC4R antag conf inactive
O=C(c1[nH]c(C(F)(F)F)nc1-c1ccccc1)N1CCN(c2c(Cl)cncc2Cl)CC1	none (no result: MC4R antag cAMP, NTR1 agonist, MC4R ag barr, Hep lipid drop, PREPL inhibitor)
COc1ccc(CN(C)S(=O)(=O)c2nnc(NC(=O)c3cccc(OC)c3)s2)cc1	none
OC(c1ccccc1)c1ncc(-c2ccc(C(F)(F)F)cc2)[nH]1 (configuration not stated)	none (no result: NTR1 agonist, Hep lipid drop, PREPL inhibitor)
Cc1ccccc1-c1n[nH]c(=S)o1	MC4R antag cAMP 41.8 (no result: Hep lipid drop) | cAMP nonselect 24.8 | MC4R antag conf 47.1
Cc1cc(N2CCCC2=O)ccc1S(=O)(=O)Nc1c(C)nn(C)c1C	MC4R antag cAMP 34 | cAMP nonselect inactive | MC4R antag conf inactive
CSc1ccc(C=NNc2ccc(S(=O)(=O)Nc3ccccc3C(=O)O)cc2[N+](=O)[O-])cc1	none (no result: Hep lipid drop)
CN(C)/C=C1\NC(=S)N(c2ccccc2)C1=O	none
COc1ccc(NC(=O)NCCCCc2ccccc2)cc1	none (no result: PREPL inhibitor)
COc1cc(/C=N/NC(=O)c2ccccc2NS(=O)(=O)c2cccs2)ccc1O	none (no result: Hep lipid drop, PREPL inhibitor)
CCC1(C)Cc2ccccc2-c2[nH]c(=S)[nH]c(=O)c21 (configuration not stated)	MC4R antag cAMP 29 | cAMP nonselect 20 | MC4R antag conf 47
CC(=O)NS(=O)(=O)c1ccc(N=c2ssc3c2-c2cc(C)c(C)cc2NC3(C)C)cc1	MC4R antag cAMP 31 | cAMP nonselect inactive | MC4R antag conf inactive
Brc1ccsc1-c1csc(-c2ccncc2)n1	MC4R antag cAMP 34 (no result: Hep lipid drop) | cAMP nonselect inactive | MC4R antag conf inactive
CC(=O)c1cccc(S(=O)(=O)N2CCC(C(=O)OC3CCOC3=O)CC2)c1 (configuration not stated)	MC4R antag cAMP 40.4 (no result: Hep lipid drop) | cAMP nonselect 19.0 | MC4R antag conf 56.7
COc1ccc(C(=O)OCC(=O)c2c[nH]c3ccccc23)c(OC)c1	none (no result: Hep lipid drop)
CCN(C(=O)COC(=O)CSc1ccc(C(N)=O)cc1[N+](=O)[O-])C1CCCCC1	MC4R antag cAMP 33 | cAMP nonselect inactive | MC4R antag conf 30
